# Assay results gathered from unrelated publications.
# Compare with care: the assays were run in different laboratories.
# KIT L576P: Mast/stem cell growth factor receptor Kit (KIT, Homo sapiens, UniProt P10721, L576P)
# KIT autoinhibited: Mast/stem cell growth factor receptor Kit, autoinhibited (KIT, Homo sapiens, UniProt P10721)
# KIT A829P: Mast/stem cell growth factor receptor Kit (KIT, Homo sapiens, UniProt P10721, A829P)
# KIT: Mast/stem cell growth factor receptor Kit (KIT, Homo sapiens, UniProt P10721)
# KIT V559D: Mast/stem cell growth factor receptor Kit (KIT, Homo sapiens, UniProt P10721, V559D)
# KIT V559D/V654A: Mast/stem cell growth factor receptor Kit (KIT, Homo sapiens, UniProt P10721, V559D/V654A)
# KIT D816V: Mast/stem cell growth factor receptor Kit (KIT, Homo sapiens, UniProt P10721, D816V)
Compound,target,observed,method,tested at,remaining binding [%]
N[C@H]1CCN(c2nccc(-c3cnn4ncccc34)n2)C1,KIT L576P,binding,,1 µM,86
Cc1cnc(Nc2ccc(C(=O)N3CCC(N4CCCC4)CC3)cc2)nc1-c1cc2ccccc2s1,KIT autoinhibited,binding,competition with immobilised ligand,1 µM,22
CCC(=O)N[C@@H]1CC[C@H](C(=O)N(C)c2ccc(-c3nc4ccccc4o3)cc2)C1,KIT autoinhibited,cell-free assay,competition with immobilised ligand,1 µM,93
c1cnn2ncc(-c3ccnc(N4CCC45COC5)n3)c2c1,KIT A829P,binding,,1 µM,61
NS(=O)(=O)c1cc(NC(=O)C2(c3ccccc3Cl)CC2)ccc1Oc1cccc(Cl)c1,KIT A829P,cell-free assay,competition with immobilised ligand,1 µM,69
C[C@H]1CCN(c2nccc(-c3cnn4ncccc34)n2)C1,KIT,binding,,1 µM,96
CC(C)(C)c1ccc(-c2nc(CBr)nn2-c2cccc(O)c2)cc1,KIT,cell-free assay,competition with immobilised ligand,10 µM,97
CCN1CCN(Cc2ccc(C(=O)Nc3ccc(C)c(Oc4ccc5c(c4)CC(=O)N5)c3)cc2C(F)(F)F)CC1,KIT V559D,binding,competition with immobilised ligand,1 µM,0.4
COCCOc1nc(-c2ccc(Cl)nc2)nc2c1CN(C(=O)c1ncn3ccccc13)CC2,KIT L576P,cell-free assay,competition with immobilised ligand,0.1 µM,100
COc1ncc2cc3ccccc3nc2c1C#N,KIT autoinhibited,cell-free assay,competition with immobilised ligand,5 µM,98
COc1cnc(Nc2cccc(S(N)(=O)=O)c2)nc1N1CCN(c2ccccc2)CC1,KIT autoinhibited,binding,competition with immobilised ligand,1 µM,90
O=C(NCCCN1CCOCC1)c1ccc(Nc2nccc(-c3cc4ccccc4s3)n2)cc1,KIT V559D/V654A,binding,competition with immobilised ligand,1 µM,56
CNC(=O)Nc1ccc2c(c1)CC[C@@]21OC(=O)N(CC(=O)N(Cc2ccc(F)cc2)[C@@H](C)C(F)(F)F)C1=O,KIT V559D,cell-free assay,competition with immobilised ligand,1 µM,100
CN(CCCC(F)(F)F)c1nccc(-c2cnn3ncccc23)n1,"Mast/stem cell growth factor receptor Kit (KIT, Homo sapiens, UniProt P10721, T670I/V559D)",binding,,1 µM,100
CNC(=O)c1ccc(Nc2ncc(C(F)(F)F)c(NCc3nccnc3N(C)S(C)(=O)=O)n2)cc1,KIT L576P,cell-free assay,competition with immobilised ligand,0.1 µM,86
O=C(c1ccc(Nc2ncc(Cl)c(-c3cc4ccccc4s3)n2)cc1)N1CCC(N2CCCC2)CC1,KIT L576P,binding,competition with immobilised ligand,1 µM,4.5
COc1cnc(Nc2cccc(S(N)(=O)=O)c2)nc1N1CCN(c2ccccc2)C(=O)C1,KIT autoinhibited,binding,competition with immobilised ligand,1 µM,95
O=C(NCC1CCOCC1)c1n[nH]cc1NC(=O)c1c(F)cccc1F,KIT A829P,binding,competition with immobilised ligand,1 µM,84
CC1CCCN1c1nccc(-c2cnn3ncccc23)n1 (stereo not drawn),KIT V559D/V654A,binding,,1 µM,100
O=C(Nc1cccnn1)N1CC(C/C=C/c2cncc(Oc3ccc(C(F)(F)F)cn3)n2)C1,KIT D816V,cell-free assay,competition with immobilised ligand,1 µM,100
Cc1cnn2ncc(-c3ccnc(N(C)C)n3)c2c1,KIT V559D,binding,,1 µM,100
C[C@@H](c1ccc(-n2cnc3c(N)ncnc32)cc1)N1CCc2nn(C)c(Cc3ccccc3)c2C1=O,KIT V559D/V654A,binding,competition with immobilised ligand,0.1 µM,78
CCCCN(CCCC)C(=O)CN1C[C@H](c2cc(OC)c3c(c2)OCO3)[C@@H](C(=O)O)[C@@H]1CC(C)(C)CCC,KIT D816V,cell-free assay,competition with immobilised ligand,1 µM,100
CN1CCN(c2ccc(Nc3nccc(-c4cccc([N+](=O)[O-])c4)n3)cc2C(F)(F)F)CC1,KIT D816V,binding,,10 µM,1.1
